Values after ≈ are worked out from the molar mass of the structure shown.
Columns and labels:
Haemophilus influenzae = assay: In vitro antimicrobial activity against Haemophilus influenzae.; assay type: functional
Staphylococcus aureus = assay: In vitro antimicrobial activity against Staphylococcus aureus X1; assay type: functional
Streptococcus pneumoniae [1] = assay: In vivo effective dose against experimental infections in mice Streptococcus pneumoniae park when administered orally; assay type: functional; conditions: po
Streptococcus pneumoniae [2] = assay: In vivo effective dose against experimental infections in mice Streptococcus pneumoniae park when administered sc; assay type: functional
Streptococcus pyogenes [3] = assay: In vivo effective dose against experimental infections in rodent caused by Streptococcus pyogenes C203 when administered sc; assay type: functional
Streptococcus pneumoniae [4] = assay: In vitro antimicrobial activity against Streptococcus pneumoniae; assay type: functional
[5] = system: Staphylococcus epidermidis; assay: In vitro antimicrobial activity against Staphylococcus epidermidis EPI1; assay type: functional
Enterococcus faecium = assay: In vitro antimicrobial activity against Streptococcus faecium X66; assay type: functional, streptococcus fae-cium
Streptococcus pyogenes [6] = assay: In vitro antimicrobial activity against Streptococcus pyogenes C203; assay type: functional
Streptococcus pyogenes [7] = assay: In vivo effective dose against experimental infections in rodent caused by Streptococcus pyogenes C203 when administered orally; assay type: functional; conditions: po
Bacteroides fragilis [8] = assay: In vitro antimicrobial activity against anaerobic bacteria bacteroides fragilis 111; assay type: functional
Bacteroides fragilis [9] = assay: In vitro antimicrobial activity against anaerobic bacteria bacteroides fragilis 1877; assay type: functional
Bacteroides fragilis [10] = assay: In vitro antimicrobial activity against anaerobic bacteria bacteroides fragilis 1936B,; assay type: functional
Eikenella corrodens = assay: In vitro antimicrobial activity against anaerobic bacteria bacteroides corrodens 1874; assay type: functional
Phocaeicola vulgatus = assay: In vitro antimicrobial activity against anaerobic bacteria bacteroides vulgatus 1211; assay type: functional
[11] = system: Prevotella melaninogenica; assay: In vitro antimicrobial activity against anaerobic bacteria bacteroides melaninogenicus 1856,; assay type: functional
[12] = system: Bacteroides thetaiotaomicron; assay: In vitro antimicrobial activity against anaerobic bacteria bacteroides thetaiotaomicron 1438; assay type: functional
Clostridioides difficile = assay: In vitro antimicrobial activity against anaerobic bacteria Clostridium difficile 2994; assay type: functional
Clostridium perfringens = assay: In vitro antimicrobial activity against anaerobic bacteria clostridium perfringens 81,; assay type: functional
Clostridium septicum = assay: In vitro antimicrobial activity against anaerobic bacteria clostridium septicum 1128; assay type: functional
Chlamydia trachomatis = assay: In vitro antimicrobial activity against chlamydia trachomatis.; assay type: functional
Fusobacterium = assay: In vitro antimicrobial activity against anaerobic bacteria fusobacterium symbiosum 1470; assay type: functional
Mus musculus [13] = assay: Peripheral plasma levels in mice after oral administration of 50 mg/kg dose for 2 hr; assay type: functional, organism-based; design: dose 50 mg/kg
In short: (§1)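 Mice were given the compound orally and sampled for peripheral plasma at each time point. Plasma was assayed microbiologically against Micrococcus luteus seeded in Antibiotic Medium 1. Inhibition zone sizes were read, and concentrations were calculated from each compound's own standard curve. Each value is the mean of five mice per time point.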

Mus musculus [14] = assay: Peripheral plasma levels in mice after oral administration of 100 mg/kg dose for 4 hr; assay type: functional, organism-based; design: dose 100 mg/kg; in short: as §1
Mus musculus [15] = assay: Peripheral plasma levels in mice after oral administration of 50 mg/kg dose for 0.25 hr; assay type: functional, organism-based; design: dose 50 mg/kg; in short: as §1
Mus musculus [16] = assay: Peripheral plasma levels in mice after oral administration of 100 mg/kg dose for 0.25 hr; assay type: functional, organism-based; design: dose 100 mg/kg; in short: as §1
Mus musculus [17] = assay: Peripheral plasma levels in mice after oral administration of 100 mg/kg dose for 0.5 hr; assay type: functional, organism-based; design: dose 100 mg/kg; in short: as §1
Mus musculus [18] = assay: Peripheral plasma levels in mice after oral administration of 100 mg/kg dose for 1 hr; assay type: functional, organism-based; design: dose 100 mg/kg; in short: as §1
Mus musculus [19] = assay: Peripheral plasma levels in mice after oral administration of 100 mg/kg dose for 2 hr; assay type: functional, organism-based; design: dose 100 mg/kg; in short: as §1
Mus musculus [20] = assay: Peripheral plasma levels in mice after oral administration of 50 mg/kg dose for 1 hr; assay type: functional, organism-based; design: dose 50 mg/kg; in short: as §1
[21] = In vitro antimicrobial activity against anaerobic bacteria peptostreptococcus intermedius 1264; assay type: functional
[22] = system: Peptoniphilus asaccharolyticus; assay: In vitro antimicrobial activity against anaerobic bacteria peptococcus asaccharolyticus 1302; assay type: functional
Anaerococcus prevotii = assay: In vitro antimicrobial activity against anaerobic bacteria peptococcus prevoti 1281; assay type: functional
Cutibacterium acnes = assay: In vitro antimicrobial activity against anaerobic bacteria propionibacterium acnes 79; assay type: functional
[23] = system: Prevotella melaninogenica; assay: In vitro antimicrobial activity against anaerobic bacteria bacteroides melaninogenicus 2736; assay type: functional
[24] = system: Fusobacterium necrophorum; assay: In vitro antimicrobial activity against anaerobic bacteria usobacterium necrophorum 6054A; assay type: functional
Mus musculus [25] = assay: Peripheral plasma levels in mice after oral administration of 50 mg/kg dose for 0.5 hr; assay type: functional, organism-based; design: dose 50 mg/kg; in short: as §1
Collinsella aerofaciens = assay: In vitro antimicrobial activity against anaerobic bacteria eubacterium aerofaciens 1235; assay type: functional
[26] = system: Peptostreptococcus anaerobius; assay: In vitro antimicrobial activity against anaerobic bacteria eubacterium peptostreptococcus anaerobius 1428,; assay type: functional
Streptococcus pyogenes [27] = assay: Effective dose against Streptococcus pyogenes C203 when administered sc; assay type: functional
In short: (§2)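 Mouse protection test: infected mice were dosed twice, at 1 and 5 h postinfection, either subcutaneously or orally. […] The result is expressed as ED50 in mg/kg × 2.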

Streptococcus pyogenes [28] = assay: Antimicrobial activity against Streptococcus pyogenes C203; assay type: functional
Streptococcus pyogenes [29] = assay: Activity against Streptococcus pyogenes C203 when administered orally; assay type: functional; conditions: po; in short: as §2
Streptococcus pyogenes [30] = assay: Activity against Streptococcus pyogenes C203 when administered sc; assay type: functional; in short: as §2

SMILES: CC[C@H]1OC(=O)C[C@@H](O)[C@H](C)[C@@H](O[C@@H]2O[C@H](C)[C@@H](O)[C@H](N(C)C)[C@H]2O)[C@@H](CCOc2ccc(Oc3ccccc3)cc2)C[C@@H](C)C(=O)/C=C/C(C)=C/[C@@H]1CO[C@@H]1O[C@H](C)[C@@H](O)[C@@H](OC)[C@H]1OC
- MIC (Haemophilus influenzae): 16 µg/mL (≈ 17 µM)
- MIC (Staphylococcus aureus): 0.5 µg/mL (≈ 0.531 µM)
- ED50 (Streptococcus pneumoniae [1]): 38 mg/kg
- ED50 (Streptococcus pneumoniae [2]): > 20 mg/kg
- ED50 (Streptococcus pyogenes [3]): > 10 mg/kg
- MIC (Streptococcus pneumoniae [4]): 0.25 µg/mL (≈ 0.265 µM)
- MIC [5]: 0.5 µg/mL (≈ 0.531 µM)
- MIC (Enterococcus faecium): 0.5 µg/mL (≈ 0.531 µM)
- MIC (Streptococcus pyogenes [6]): 0.25 µg/mL (≈ 0.265 µM)
- ED50 (Streptococcus pyogenes [7]): 29 mg/kg

SMILES: CC[C@H]1OC(=O)C[C@@H](O)[C@H](C)[C@@H](O[C@@H]2O[C@H](C)[C@@H](O[C@H]3C[C@@](C)(O)[C@@H](O)[C@H](C)O3)[C@H](N(C)C)[C@H]2O)[C@@H](CCCl)C[C@@H](C)C(=O)/C=C/C(C)=C/[C@@H]1CO[C@@H]1O[C@H](C)[C@@H](O)[C@@H](OC)[C@H]1OC
- MIC (Bacteroides fragilis [8]): 8 µg/mL (≈ 8.54 µM)
- MIC (Bacteroides fragilis [9]): 4 µg/mL (≈ 4.27 µM)
- MIC (Bacteroides fragilis [10]): 4 µg/mL (≈ 4.27 µM)
- MIC (Eikenella corrodens): 4 µg/mL (≈ 4.27 µM)
- MIC (Phocaeicola vulgatus): 1 µg/mL (≈ 1.07 µM)
- MIC [11]: 2 µg/mL (≈ 2.14 µM)
- MIC [12]: 2 µg/mL (≈ 2.14 µM)
- MIC (Clostridioides difficile): < 0.5 µg/mL
- MIC (Clostridium perfringens): < 0.5 µg/mL
- MIC (Clostridium septicum): < 0.5 µg/mL
- MIC (Chlamydia trachomatis): 1 µg/mL (≈ 1.07 µM)
- MIC (Fusobacterium): 4 µg/mL (≈ 4.27 µM)
- MIC (Haemophilus influenzae): > 128 µg/mL
- Concentration (Mus musculus [13]): 0.5 µg/mL
- Concentration (Mus musculus [14]): 0.4 µg/mL
- Concentration (Mus musculus [15]): 1.9 µg/mL
- Concentration (Mus musculus [16]): 10 µg/mL
- Concentration (Mus musculus [17]): 8.8 µg/mL
- Concentration (Mus musculus [18]): 3 µg/mL
- Concentration (Mus musculus [19]): 1.3 µg/mL
- Concentration (Mus musculus [20]): 0.9 µg/mL
- MIC [21]: 64 µg/mL (≈ 68.3 µM)
- MIC [22]: 32 µg/mL (≈ 34.2 µM)
- MIC (Anaerococcus prevotii): 8 µg/mL (≈ 8.54 µM)
- MIC (Cutibacterium acnes): > 128 µg/mL
- MIC (Staphylococcus aureus): 1 µg/mL (≈ 1.07 µM)
- ED50 (Streptococcus pyogenes [3]): > 6.3 mg/kg
- MIC (Streptococcus pneumoniae [4]): 32 µg/mL (≈ 34.2 µM)
- MIC [5]: 1 µg/mL (≈ 1.07 µM)
- MIC (Enterococcus faecium): > 128 µg/mL
- MIC (Streptococcus pyogenes [6]): 2 µg/mL (≈ 2.14 µM)
- MIC [23]: 2 µg/mL (≈ 2.14 µM)
- MIC [24]: > 128 µg/mL
- Concentration (Mus musculus [25]): 1.9 µg/mL
- MIC (Collinsella aerofaciens): 64 µg/mL (≈ 68.3 µM)
- MIC [26]: 4 µg/mL (≈ 4.27 µM)

SMILES: CC[C@H]1OC(=O)C[C@@H](O)[C@H](C)[C@@H](O[C@@H]2O[C@H](C)[C@@H](O[C@H]3C[C@@](C)(O)[C@@H](O)[C@H](C)O3)[C@H](N(C)C)[C@H]2O)[C@@H](C)C[C@@H](C)C(=O)/C=C/C(C)=C/[C@@H]1CO[C@@H]1O[C@H](C)[C@@H](O)[C@@H](O)[C@H]1OC [DEFORMYLMACROCIN]
- MIC (Haemophilus influenzae): > 128 µg/mL
- MIC (Staphylococcus aureus): 2 µg/mL (≈ 2.29 µM)
- ED50 (Streptococcus pyogenes [27]): > 10 mg/kg
- ED50 (Streptococcus pyogenes [3]): > 10 mg/kg
- MIC (Streptococcus pneumoniae [4]): 64 µg/mL (≈ 73.2 µM)
- MIC [5]: 2 µg/mL (≈ 2.29 µM)
- MIC (Enterococcus faecium): 128 µg/mL (≈ 146 µM)
- MIC (Streptococcus pyogenes [6]): 2 µg/mL (≈ 2.29 µM)
- MIC (Streptococcus pyogenes [28]): 2 µg/mL (≈ 2.29 µM)

SMILES: CC[C@H]1OC(=O)C[C@@H](O)[C@H](C)[C@@H](O[C@@H]2O[C@H](C)[C@@H](O[C@H]3C[C@@](C)(O)[C@@H](O)[C@H](C)O3)[C@H](N(C)C)[C@H]2OC(C)=O)[C@@H](CCOc2ccccc2)C[C@@H](C)C(=O)/C=C/C(C)=C/[C@@H]1CO[C@@H]1O[C@H](C)[C@@H](O)[C@@H](OC)[C@H]1OC
- ED50 (Streptococcus pyogenes [29]): 76.5 mg/kg
- ED50 (Streptococcus pyogenes [30]): > 10 mg/kg
- MIC (Streptococcus pyogenes [28]): 4 µg/mL (≈ 3.86 µM)

SMILES: CC[C@H]1OC(=O)C[C@@H](O)[C@H](C)[C@@H](O[C@@H]2O[C@H](C)[C@@H](OC(C)=O)[C@H](N(C)C)[C@H]2OC(C)=O)[C@@H](CCOc2ccccc2)C[C@@H](C)C(=O)/C=C/C(C)=C/[C@@H]1CO[C@@H]1O[C@H](C)[C@@H](O)[C@@H](OC)[C@H]1OC
- ED50 (Streptococcus pyogenes [29]): 16 mg/kg
- ED50 (Streptococcus pyogenes [30]): 2.9 mg/kg
- MIC (Streptococcus pyogenes [28]): 0.5 µg/mL (≈ 0.535 µM)

Source: ChEMBL document CHEMBL1124186, “Synthesis and evaluation of tylosin-related macrolides modified at the aldehyde function: a new series of orally effective antibiotics” (1988)
